# Measurements collected from several papers.
# Target: Tyrosine-protein kinase Yes (YES1, Homo sapiens, UniProt P07947)
Compound,assay,conditions,measurement,value
Nc1nc(NC2CCCCC2)sc1C(=O)c1ccccc1,"enzyme activity, inhibitor",10 µM,remaining activity,114%
Cc1ccc(C(=O)Nc2ccc(CN3CCN(C)CC3)c(C(F)(F)F)c2)cc1C#Cc1cnc2cccnn12,enzyme activity,23.5 nM,remaining activity,34%
Oc1cccc(-c2nc(N3CCOCC3)c3oc4ncccc4c3n2)c1,"enzyme activity, inhibitor",10 µM,remaining activity,92%
CC/C(=N\NC(=O)NCc1cccc(O)c1)c1ccc(O)c(C)c1O,"enzyme activity, inhibitor",0.1 µM,inhibition,4.5%
CCC(=O)N[C@H]1CC[C@@H](C(=O)N(C)c2ccc(-c3nc4ccccc4o3)cc2)C1,"cell-free assay, competition with immobilised ligand",1 µM,remaining binding,82%
O=C(Nc1cnn(-c2csc(C(=O)NC3COC3)c2)c1)Nc1ccccc1Cl,"enzyme activity, inhibitor",5 µM,remaining activity,96.5%
CN1CC(Oc2cnc(C#N)cc2-c2ccn3nc(NC(=O)C4CC4)cc3c2)C1,"enzyme activity, inhibitor",1 µM,inhibition,86%
CCOc1cc(-c2nncn2C)ccc1Nc1ncc2cc(C)nc(NCC(C)(C)C)c2n1,"enzyme activity, inhibitor, FRET",1 µM,inhibition,22%
COc1cc(/C=C/C(=O)CC(=O)/C=C/c2ccc(O)c(OC)c2)ccc1O,"enzyme activity, inhibitor",1 µM,activity vs control,62%
CC(=O)c1c(NS(C)(=O)=O)c2cc(-c3ccc(Cl)cc3)c(-c3ccc(Cl)cc3Cl)nc2n(C)c1=O,"cell-free assay, competition with immobilised ligand",1 µM,remaining binding,96%
CNC(=O)c1cc(Oc2ccc(NC(=O)Nc3ccc(Cl)c(C(F)(F)F)c3)cc2)ccn1,cell-free assay,0.5 µM,remaining signal,82.8%
CCCOc1ccc(OC)c(F)c1C(=O)c1ccc(C(=O)N[C@@H]2CNC[C@H]2NC(=O)c2ccc3[nH]ncc3c2)cc1,"enzyme activity, inhibitor",10 µM,remaining activity,41%
CO[C@@H](C)c1c(Nc2ccc([C@H](N(C)C(=O)C3CCS(=O)(=O)CC3)C(F)(F)F)cc2)cnc2cc(Cl)nn12,"cell-free assay, competition with immobilised ligand",1 µM,remaining binding,99%
COc1cc2ncnc(Nc3ccc(Oc4ccccc4)c(C)c3C)c2cc1OC,"enzyme activity, inhibitor",1 µM,inhibition,88%
CCCCN(CCCC)C(=O)CN1C[C@H](c2cc(OC)c3c(c2)OCO3)[C@@H](C(=O)O)[C@@H]1CC(C)(C)CCC,"cell-free assay, competition with immobilised ligand",1 µM,remaining binding,100%
COc1cccc2c(NCc3ccccc3)nc(-n3c(N)nc4ccccc43)nc12,"target engagement in cells, inhibitor, chemoproteomics",20 mM,inhibition,-2.4%
COc1cc(Nc2cnc(C#N)c(O[C@H](C)CN(C)C)n2)ncc1-c1cnn(C)c1,"enzyme activity, inhibitor, radiometric",10 µM,remaining activity,39%
COc1cc(Cl)c(C(=O)N[C@@H](CN[C@H]2CC[C@@H](N)CC2)Cc2ccc(C#N)cc2)cc1-c1ccc(CN[C@H](C)c2ccc(C)cc2)o1,"enzyme activity, inhibitor",1 µM,remaining activity,62%
N#CCCc1ccc2c(c1)-c1[nH]c3ccc([N+](=O)[O-])cc3c1CC(=O)N2,cell-free assay,0.5 µM,remaining signal,35.8%
O=C(N1CCS(=O)(=O)CC1)N1C[C@H](c2ccc(OC(F)(F)F)cc2)C[C@H](c2nc(C3CC3)no2)C1,"cell-free assay, competition with immobilised ligand",1 µM,remaining binding,96%
Cc1ccc(C(=O)NCc2ccsc2)cc1C#Cc1cn(C(C)C)c2ncnc(N)c12,"enzyme activity, inhibitor",1 µM,activity vs control,2%
Nc1ncnc2occ(-c3ccc(NC(=O)Nc4cc(C(F)(F)F)ccc4F)cc3)c12,cell-free assay,20 µM,remaining signal,2.9%
FC(F)(F)Oc1cccc(-c2cnc3ccc(-c4ccncc4)nn23)c1,"enzyme activity, inhibitor, radiometric",5 µM,activity vs control,77%
Cc1cc(NC(=O)c2cccc3cc(-c4cccc5[nH]nc(N)c45)ccc23)ccc1F,"enzyme activity, inhibitor",0.1 µM,activity vs control,108%
Nc1nc(Nc2ccccc2)sc1C(=O)c1c(F)cccc1F,"enzyme activity, inhibitor",10 µM,remaining activity,26%
C[C@@H](c1cccc(C#N)c1)n1cc(Cl)cc(C(N)=O)c1=N,"cell-free assay, competition with immobilised ligand",1 µM,remaining binding,93%
CC(C)(C)c1nc2c(s1)c1nc(N)ncc1c1ccc(NS(=O)(=O)c3c(F)cccc3F)c(F)c12,"enzyme activity, inhibitor, radiometric",1 µM,remaining activity,124%
N#CC1(c2ccccn2)CCN(Cc2cc(C(=O)N3CCCC3)c(=O)n3ccccc23)CC1,"cell-free assay, competition with immobilised ligand",1 µM,remaining binding,84%
Cc1cnc(NC2CCOCC2)nc1-n1cnc(C(=O)NC(CN)c2cc(F)cc(Cl)c2)c1 (stereo not shown),"enzyme activity, inhibitor, radiometric",1 µM,remaining activity,97%
O=C1NC(=O)c2cc(Nc3ccc(F)cc3)c(Nc3ccc(F)cc3)cc21,cell-free assay,0.5 µM,remaining signal,86.6%
O=C(O)[C@H]1[C@H](Cn2nnc3ccccc3c2=O)CC[C@@H]1C(=O)c1ccc(OCCC2CCOCC2)cc1,"cell-free assay, competition with immobilised ligand",1 µM,remaining binding,100%
